“Also recorded” adds a separate entry of the source. Marks after values point to notes of the source that are not given here.
Legend:
Type in all cases: in vivo, rat
[1] = test system: β-cell leukemia/lymphoma 2 (Bcl-2); experiment: Serum Bcl-2 by ELISA in NDEA-induced HCC rats; conditions: HCC afflicted rats, 50 mg/kg b.wt orally daily for 5 weeks
In short: (§1)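 Female Wistar rats, 170-200 g, 10/group. HCC induced by oral NDEA in 0.9% saline, 20 mg/kg five times weekly for 4 weeks, then 10 mg/kg five times weekly for 1 week. Saline-dosed healthy and untreated HCC groups. Overnight fast after the last dose. Retro-orbital blood drawn under ether and clotted 45 min at room temperature. Serum spun at 1,800 x g for 15 min at 4°C and stored at -20°C. Rat ELISA kits. Mean ± SE; ANOVA with Tukey test.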

[2] = test system: alpha-fetoprotein (AFP); experiment: Serum alpha-fetoprotein; conditions: HCC afflicted rats, 50 mg/kg b.wt orally daily for 5 weeks; mean ± SE
In short: as §1

[3] = Oral pharmacokinetic study in HCC-induced rats; conditions: serum
In short: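 HCC induced by oral NDEA (20 mg/kg five times weekly for 4 weeks, then 10 mg/kg for 1 week). Rats (n=6) were fasted 12 h, then given one oral 50 mg/kg dose of free or nanocomposite test compound. Serum was sampled 0.083–24 h, spiked with pyrogallol and extracted into ethyl acetate. Measured by C18 HPLC at 280 nm; non-compartmental analysis, ke from terminal log-linear slope, MRT = AUMC/AUC.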

[4] = test system: pro-caspase 3; experiment: Serum pro-caspase 3 by ELISA in NDEA-induced HCC rats; conditions: HCC afflicted rats, 50 mg/kg b.wt orally daily for 5 weeks
In short: as §1

[5] = test system: lipocalin-2 (LCN-2); experiment: Serum lipocalin-2; conditions: HCC afflicted rats, 50 mg/kg b.wt orally daily for 5 weeks
In short: as §1

[6] = test system: heat shock protein-70 (HSP-70); experiment: Serum heat shock protein-70; conditions: HCC afflicted rats, 50 mg/kg b.wt orally daily for 5 weeks; mean ± SE
In short: as §1

[7] = Oral pharmacokinetic study in normal rats
[8] = test system: hepatocellular carcinoma (HCC) afflicted rats; experiment: Histological examination of liver tissue sections; conditions: 50 mg/kg b.wt orally daily for 5 weeks, H and E stain
[9] = test system: endoglin (ENG); experiment: Serum endoglin; conditions: HCC afflicted rats, 50 mg/kg b.wt orally daily for 5 weeks; mean ± SE
In short: as §1

[10] = normal rats, single dose 50 mg/kg p.o., serum
[11] = normal rats, single dose 50 mg/kg p.o., serum, 50 mg/kg

With `O=C(O)c1cc(O)c(O)c(O)c1` [GA, 3,4,5-trihydroxy benzoic acid] the “Change in serum Bcl-2 with respect to the HCC group” value [1] was -32.9%, the “Serum AFP” value [2] was 41.19 ± 0.83^b ng/ml and the AUMC last ([3]; HCC-afflicted rats, single dose 50 mg/kg p.o.) was 1.55 ± 0.014 µg·mL/h. For the same compound, the AUC(0-inf) ([3]; rat, po, 50 mg/kg) was 1670 ± 40 ng·h/mL, the AUC(0-t) ([3]; rat, po, 50 mg/kg) was 1340 ± 194 ng·h/mL and the MRT ([3]; rat, po, 50 mg/kg) was 1.43 ± 0.34 h. For the same compound, the half-life ([3]; rat, po, 50 mg/kg) was 84 ± 19.2 min, the “Change in serum pro-caspase 3 with respect to the HCC group” value [4] was -60.5% and the “Change in serum LCN-2 with respect to the HCC group” value [5] was -34.8%. The “Serum HSP-70” value [6] was 43.56 ± 0.8426^b ng/ L, the AUMC [7, 10] was 2.03 ± 0.44 µg·mL/h and the AUMC last [7, 10] was 1.3 ± 0.13 µg·mL/h. For the same compound, the Duration of action ([7]; normal rats, single dose 50 mg/kg p.o., serum concentration-time profile) was “approximately 1 hr”, the C max [7, 11] was 1.57 ± 0.108 µg/mL and the MRT [7, 11] was 1.063 ± 0.155 h. The AUC(0-inf) ([7]; rat, serum, po, 50 mg/kg) was 1890 ± 130 ng·h/mL, the AUC(0-t) ([7]; rat, serum, po, 50 mg/kg) was 1640 ± 45 ng·h/mL and the Tmax ([7]; rat, serum, po, 50 mg/kg) was 27.6 ± 5.1 min. For the same compound, the half-life ([7]; rat, serum, po, 50 mg/kg) was 37.2 ± 5.4 min, the Cmax ([7]; rat, serum, po, 50 mg/kg, C max, normal rats, single dose 50 mg/kg p.o.) was 1590 ng/mL and the MRT ([7]; rat, serum, po, 50 mg/kg, MRT, normal rats, single dose 50 mg/kg p.o.) was 1.06 h. The “Histopathological findings in liver tissue section” value [8] was “markedly recovered the anaplastic changes in the rat liver tissues; also recorded: congestion in the portal vein, multiple newly formed bile ducts and inflammatory cells infiltration in between at the portal area; also recorded: focal aggregations of mononuclear leucocytes inflammatory cells were detected in the hepatic parenchyma” and the “Serum ENG” value [9] was 4.16 ± 0.14^b ng/ml.
